Assay results taken from ChEMBL document CHEMBL1817553, “Synthesis and biological evaluation of Matijing-Su derivatives as potent anti-HBV agents” (Bioorg Med Chem, 2011).
pIC50: −log10 of the molar value. Calls of active or inactive are those of the source. The rule behind the calls is not given here. Square brackets hold non-standard residues; d marks the D form. Peptide text beside a SMILES is read from it. * marks the point of attachment. Phe(4-NO2) = N[C@@H](Cc1ccc([N+](=O)[O-])cc1)C(=O)O; 4Abz = Nc1ccc(C(=O)O)cc1; Propionyl = CCC(=O)*; Bz = O=C(c1ccccc1)*; ClAc = O=C(CCl)*

Assays:
[1] = Cytotoxicity against human HepG2(2.2.15) cells after 24 hours following 9 days of treatment by neutral red dye uptake assay; type: cell-based; details: read-out: TC50
In short: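 2.2.15 cells grown to confluence were treated with compound as in the antiviral assay, with untreated controls on each plate. Toxicity was measured by neutral red uptake (absorbance 510 nm, relative to untreated cells) 24 h after 9 days of treatment, giving TC50.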

Hepatitis B virus [2] = experiment: Antiviral activity against HBV infected in human HepG2(2.2.15) cells assessed as inhibition of viral DNA replication by measuring HBsAg and HBeAg production at TC50 after 9 days by EIA; type: functional, organism-based
[3] = Selectivity index, ratio of TC50 for human HepG2(2.2.15) cells to IC50 for HBV
In short: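 Calculated as TC50 (neutral red uptake in 2.2.15 cells) divided by IC50 (HBsAg/HBeAg inhibition by EIA in 2.2.15 cells).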

Hepatitis B virus [4] = experiment: Antiviral activity against HBV infected in human HepG2(2.2.15) cells assessed as inhibition of viral DNA replication by measuring HBsAg and HBeAg production after 9 days by EIA; type: functional, organism-based; details: HepG2 2.2.15, 216 h
In short: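 Confluent 2.2.15 cells in RPMI 1640 with 2% FBS received test compounds daily (medium changed daily) for 8 consecutive days in a second protocol. Cells in the 24-well protocol were seeded at 1.0 × 10⁵ cells/mL in MEM with 10% FBS for 24 h. They were then exposed to drug for 9 days, with medium changed every 3 days. Supernatant HBsAg/HBeAg was read by EIA at days 6 and 9, and the test was run twice.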

| pIC50 (Hepatitis B virus [4]) | SMILES | CC50 at 216 h [1] [µM] | inhibition (Hepatitis B virus [2]) | Selectivity Index [3] |
| --- | --- | --- | --- | --- |
|  | COC(=O)[C@H](Cc1ccccc1)NC(=O)[C@H](Cc1ccc(O)cc1)NC(=O)c1ccncc1 | 219 | inactive |  |
| 3.76 | CCCCOc1ccc(C[C@H](NC(=O)[C@H](Cc2ccccc2)NC(=O)c2ccccc2)C(=O)OC)cc1 | 1150 |  | 6.6 |
| 4.80 | CN(C)Cc1ccc(C(=O)N[C@@H](Cc2ccccc2)C(=O)N[C@H](CO)Cc2ccccc2)cc1 | 188 |  | 11.84 |
| 5.36 | CCC(=O)Nc1ccc(C(=O)N[C@@H](Cc2ccccc2)C(=O)N[C@@H](Cc2ccc([N+](=O)[O-])cc2)C(=O)OC)cc1 ({Propionyl-4Abz}-Phe-[Phe(4-NO2)]-OMe) | 147 |  | 33.53 |
| 5.27 | COC(=O)[C@H](Cc1ccc(O)cc1)NC(=O)[C@H](Cc1ccccc1)NC(=O)c1ccncc1 | 867 |  | 161.01 |
| 4.85 | O=C(N[C@@H](Cc1ccccc1)C(=O)N[C@H](CO)Cc1ccccc1)c1ccc(CN2CCCC2)cc1 | 128 |  | 9.11 |
|  | COC(=O)[C@H](Cc1ccccc1)NC(=O)[C@H](Cc1ccccc1)NC(=O)c1ccncc1 | 1060 | inactive |  |
| 4.19 | CCCCOc1ccc(C[C@H](NC(=O)[C@H](Cc2ccccc2)NC(=O)c2ccccc2)C(=O)[O-])cc1.[Na+] | 979 |  | 15.2 |
|  | COC(=O)[C@H](Cc1ccccc1)NC(=O)[C@H](Cc1ccccc1)NC(=O)c1ccc(NC(=O)CN2CCCC2)cc1 | 106 | inactive |  |
| 4.86 | O=C(N[C@@H](Cc1ccccc1)C(=O)N[C@H](CO)Cc1ccccc1)c1ccc(CN2CCOCC2)cc1 | 157 |  | 11.25 |
| 5.55 | CCC(=O)Nc1ccc(C(=O)N[C@@H](Cc2ccccc2)C(=O)N[C@@H](Cc2ccccc2)C(=O)OC)cc1 ({Propionyl-4Abz}-Phe-Phe-OMe) | 258 |  | 90.45 |
|  | O=C(N[C@@H](Cc1ccc(O)cc1)C(=O)N[C@H](CO)Cc1ccccc1)c1ccncc1 | 612 | inactive |  |
|  | CC(=O)OC[C@H](Cc1ccccc1)NC(=O)[C@H](Cc1ccccc1)NC(=O)c1ccc(CN2CCOCC2)cc1 | 609 | inactive |  |
|  | CCOc1ccc(C[C@H](NC(=O)[C@H](Cc2ccccc2)NC(=O)c2ccccc2)C(=O)O)cc1 (Bz-Phe-Tyr(Et)-OH) | 1010 | inactive |  |
| 3.98 | COC(=O)[C@H](Cc1ccccc1)NC(=O)[C@H](Cc1ccccc1)NC(=O)c1ccc(OCCN(C)C)cc1 | 497 |  | 4.74 |
|  | COC(=O)[C@H](Cc1ccc([N+](=O)[O-])cc1)NC(=O)[C@H](Cc1ccccc1)NC(=O)c1ccncc1 | 812 | inactive |  |
| 4.86 | CCOc1ccc(C[C@H](NC(=O)[C@H](Cc2ccccc2)NC(=O)c2ccccc2)C(=O)OC)cc1 (Bz-Phe-Tyr(Et)-OMe) | 818 |  | 58.61 |
| 5.04 | COC(=O)[C@H](Cc1ccc(O)cc1)NC(=O)[C@H](Cc1ccccc1)NC(=O)c1ccc(NC(C)=O)cc1 (Ac-[4Abz]-Phe-Tyr-OMe) | 771 |  | 85.09 |
|  | CC(=O)Nc1ccc(C(=O)N[C@@H](Cc2ccc(O)cc2)C(=O)N[C@H](CO)Cc2ccccc2)cc1 | 749 | inactive |  |
|  | COC(=O)[C@H](Cc1ccccc1)NC(=O)[C@H](Cc1ccccc1)NC(=O)c1ccc(NC(=O)CN(C)C)cc1 | 111 | inactive |  |
| 4.56 | CN(C)CCOc1ccc(C(=O)N[C@@H](Cc2ccccc2)C(=O)N[C@H](CO)Cc2ccccc2)cc1 | 327 |  | 11.86 |
|  | CC(=O)OC[C@H](Cc1ccccc1)NC(=O)[C@H](Cc1ccccc1)NC(=O)c1ccc(CN(C)C)cc1 | 508 | inactive |  |
|  | COC(=O)[C@H](Cc1ccc([N+](=O)[O-])cc1)NC(=O)[C@H](Cc1ccc(O)cc1)NC(=O)c1ccncc1 | 238 | inactive |  |
| 4.69 | COc1ccc(C[C@H](NC(=O)[C@H](Cc2ccccc2)NC(=O)c2ccccc2)C(=O)[O-])cc1.[Na+] (Bz-Phe-Tyr(Me)-OH) | 184 |  | 8.99 |
| 4.54 | O=C(N[C@@H](Cc1ccccc1)C(=O)N[C@H](CO)Cc1ccccc1)c1ccncc1 | 214 |  | 7.39 |
| 6.15 | CC(=O)Nc1ccc(C(=O)N[C@@H](Cc2ccccc2)C(=O)N[C@H](CCl)Cc2ccccc2)cc1 | 30.1 |  | 42.26 |
|  | COC(=O)[C@H](Cc1ccccc1)NC(=O)[C@H](Cc1ccccc1)NC(=O)c1ccc(NC(=O)CCl)cc1 ({ClAc-4Abz}-Phe-Phe-OMe) | 223 | inactive |  |
